Experimental data published in ChEMBL document CHEMBL3797143, “Novel S1P1 receptor agonists - Part 5: From amino-to alkoxy-pyridines” (Eur J Med Chem, 2016).
Activity calls are given as the source filed them. No cut-off for these calls is given here.

Key:
Rattus norvegicus [1] = assay: Decrease in peripheral blood lymphocyte count in Wistar rat at 10 mg/kg administered via oral gavage measured after 6 hrs; assay type: functional; parameters: scale not given: the % may be the effect or the level left
Outline: (§1)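 Male Wistar rats (RccHan:WIST) were given 10 mg/kg orally by gavage in vehicle containing 5% DMSO. Blood drawn by sublingual vein puncture under isoflurane before dosing and at the listed times after dosing. Lymphocytes counted on a haematology analyser. Results are % change from baseline, mean of 6-8 animals.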

[2] = biological target: Sphingosine 1-phosphate receptor 3 (Homo sapiens, UniProt Q99500); assay: Agonist activity at human recombinant S1PR3 expressed in CHO cell membranes incubated for 30 mins by [35S]GTPgammaS binding assay in presence of GDP; assay type: functional
Outline: (§2)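 Membranes from CHO cells expressing recombinant human S1P1 or S1P3. Compounds were preincubated with membranes for 30 min at room temperature. Reaction stopped by filtration, membrane-bound 35S-GTPγS counted. Geometric mean of ≥3 independent runs.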

Rattus norvegicus [3] = assay: Decrease in peripheral blood lymphocyte count in Wistar rat at 10 mg/kg administered via oral gavage measured after 3 hrs; assay type: functional; parameters: scale not given: the % may be the effect or the level left; outline: as §1
[4] = Plasma concentration in Wistar rat at 10 mg/kg administered via oral gavage measured after 6 hrs by LC-MS/MS analysis; assay type: ADME, organism-based
Outline: (§3)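 Male Wistar rats received 10 mg/kg orally by gavage. Blood was drawn at the listed times into EDTA tubes, and plasma was prepared by centrifugation at 3000 g for 10 min at 4 °C. Limit of quantification 3 nM.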

Rattus norvegicus [5] = assay: Decrease in peripheral blood lymphocyte count in Wistar rat at 10 mg/kg administered via oral gavage measured after 24 hrs; assay type: functional; parameters: scale not given: the % may be the effect or the level left; outline: as §1
[6] = Plasma concentration in Wistar rat at 10 mg/kg administered via oral gavage measured after 3 hrs by LC-MS/MS analysis; assay type: ADME, organism-based; outline: as §3
[7] = Plasma concentration in Wistar rat at 10 mg/kg administered via oral gavage measured after 24 hrs by LC-MS/MS analysis; assay type: ADME, organism-based; outline: as §3
[8] = Half life in Wistar rat at 10 mg/kg administered via oral gavage by LC-MS/MS analysis; assay type: ADME, organism-based; details: in vivo
Outline: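 Oral half-life was calculated from plasma concentrations measured in the lymphocyte-count study, in which male Wistar rats received 10 mg/kg orally. Plasma was prepared from EDTA blood by centrifugation at 3000 g for 10 min at 4 °C.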

[9] = Phototoxicity in Balb/c mouse 3T3 clone A31 cells assessed as inhibition of cell viability measured as photo irritancy factor at 0.05 to 100 uM preincubated for 1 hr followed by UVA irradiation measured after 24 hrs by neutral red uptake assay relative to control; assay type: functional
[10] = biological target: Sphingosine 1-phosphate receptor 1 (Homo sapiens, UniProt P21453); assay: Agonist activity at human recombinant S1PR1 expressed in CHO cell membranes incubated for 30 mins by [35S]GTPgammaS binding assay in presence of GDP; assay type: functional; outline: as §2
Rattus norvegicus [11] = assay: Time duration of maximum lymphocyte count reduction in Wistar rat at 10 mg/kg administered via oral gavage; assay type: functional
Outline: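 Duration of action is the latest sampling time at which maximal lymphocyte-count reduction was still seen. Male Wistar rats received 10 mg/kg orally, and blood lymphocytes were counted before dosing and at 3, 6 and 24 h (later times in some cases). Mean of 6-8 animals.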

Rattus norvegicus [12] = assay: Decrease in peripheral blood lymphocyte count in Wistar rat at 10 mg/kg administered via oral gavage measured after 72 hrs; assay type: functional; outline: as §1
[13] = Plasma concentration in Wistar rat at 10 mg/kg administered via oral gavage measured after 72 hrs by LC-MS/MS analysis; assay type: ADME, organism-based; outline: as §3
[14] = Phototoxicity in Balb/c mouse 3T3 clone A31 cells assessed as AUC of UV spectra between 310 and 350 nm normalized to compound concentration at 0.05 to 100 uM preincubated for 1 hr followed by UVA irradiation measured after 24 hrs by neutral red uptake assay relative to control; assay type: functional
Rattus norvegicus [15] = assay: Decrease in peripheral blood lymphocyte count in Wistar rat at 10 mg/kg administered via oral gavage measured after 144 hrs; assay type: functional; parameters: scale not given: the % may be the effect or the level left; outline: as §1
Rattus norvegicus [16] = assay: Decrease in peripheral blood lymphocyte count in Wistar rat at 10 mg/kg administered via oral gavage measured after 96 hrs; assay type: functional; parameters: scale not given: the % may be the effect or the level left; outline: as §1

Sphingosine 1-phosphate receptor 1, sequence (P21453 whole entry): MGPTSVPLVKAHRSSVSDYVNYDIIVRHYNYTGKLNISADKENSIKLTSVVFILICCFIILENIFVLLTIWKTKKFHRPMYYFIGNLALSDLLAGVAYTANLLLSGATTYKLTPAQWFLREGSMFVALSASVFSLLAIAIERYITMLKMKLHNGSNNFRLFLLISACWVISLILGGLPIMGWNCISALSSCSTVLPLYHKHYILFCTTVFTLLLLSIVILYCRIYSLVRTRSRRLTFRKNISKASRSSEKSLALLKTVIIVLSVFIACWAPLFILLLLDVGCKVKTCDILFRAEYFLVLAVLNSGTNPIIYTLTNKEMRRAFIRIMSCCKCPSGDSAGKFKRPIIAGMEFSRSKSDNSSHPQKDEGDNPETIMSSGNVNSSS
Sphingosine 1-phosphate receptor 3, sequence (Q99500 whole entry): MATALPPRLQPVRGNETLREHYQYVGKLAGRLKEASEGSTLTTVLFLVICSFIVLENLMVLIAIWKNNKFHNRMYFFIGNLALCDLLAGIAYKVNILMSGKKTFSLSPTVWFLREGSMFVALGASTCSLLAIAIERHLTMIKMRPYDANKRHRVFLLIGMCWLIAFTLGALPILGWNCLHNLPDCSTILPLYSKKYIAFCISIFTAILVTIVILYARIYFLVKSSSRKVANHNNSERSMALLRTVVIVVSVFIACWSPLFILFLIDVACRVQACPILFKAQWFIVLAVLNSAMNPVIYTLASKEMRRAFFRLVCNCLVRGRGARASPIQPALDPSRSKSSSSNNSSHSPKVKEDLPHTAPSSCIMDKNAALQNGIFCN

EC50 [2]	concentration at 6 h [4]	concentration at 3 h [6]	concentration at 24 h [7]	half-life [8]	EC50 [10]	concentration at 72 h [13]	SMILES	Activity (Rattus norvegicus [1])	Activity (Rattus norvegicus [3])	Activity (Rattus norvegicus [5])	Ratio [9]	Time (Rattus norvegicus [11])	Activity (Rattus norvegicus [12])	Ratio [14]	Activity (Rattus norvegicus [15])	Activity (Rattus norvegicus [16])
22 nM	–	–	–	–	0.3 nM	–	CCc1cc(-c2noc(-c3cc(OC)nc(C4CCC4)c3)n2)cc(C)c1OC[C@@H](O)CNC(=O)CO	61%	56%	61%	–	24 h	Active	–	–	–
55 nM	–	–	–	–	1.1 nM	–	CCc1cc(-c2nc(-c3cc(C)c(OC[C@@H](O)CNC(=O)CO)c(CC)c3)no2)cc(OC2CCC2)n1	75%	72%	79%	–	168 h	–	–	–	–
71 nM	2950 nM	2390 nM	970 nM	660 min	0.3 nM	–	CCc1cc(-c2noc(-c3cnc(C4CCCC4)c(OC)c3)n2)cc(C)c1OC[C@@H](O)CNC(=O)CO	82%	73%	84%	7.6	24 h	–	0.15	–	–
800 nM	–	–	–	–	0.7 nM	–	CCc1cc(-c2noc(-c3cc(OC)cc(C4CCCC4)n3)n2)cc(C)c1OC[C@@H](O)CNC(=O)CO	61%	58%	30%	2.4	6 h	–	0	–	–
1500 nM	1300 nM	1790 nM	100 nM	300 min	4.5 nM	–	CCc1cc(-c2noc(-c3cc(C4CCCC4)cc(OC)n3)n2)cc(C)c1OC[C@@H](O)CNC(=O)CO	75%	63%	-2%	2.1	6 h	–	0.09	–	–
930 nM	890 nM	1610 nM	39 nM	240 min	1 nM	–	CCc1cc(-c2noc(-c3cc(C)cc(OC4CCCC4)n3)n2)cc(C)c1OC[C@@H](O)CNC(=O)CO	58%	51%	-18%	2	6 h	–	0.1	–	–
1400 nM	510 nM	1560 nM	< 9 nM	< 180 min	11 nM	–	CCc1cc(-c2noc(-c3cc(OC4CCCC4)cc(C)n3)n2)cc(C)c1OC[C@@H](O)CNC(=O)CO	36%	50%	-33%	1.3	<3 h	–	0	–	–
50 nM	–	–	–	–	1.1 nM	–	CCc1cc(-c2nc(-c3cc(C)c(OC[C@@H](O)CNC(=O)CO)c(CC)c3)no2)cc(OC2CCCC2)n1	71%	64%	76%	–	24 h	–	–	–	Active
17 nM	–	–	–	–	1.5 nM	–	CCc1cc(-c2noc(-c3cnc(OC)c(C4CCCC4)c3)n2)cc(C)c1OC[C@@H](O)CNC(=O)CO	–	–	–	–	–	–	–	–	–
210 nM	2020 nM	2520 nM	71 nM	240 min	0.6 nM	–	CCc1cc(-c2noc(-c3cc(OC)c(C4CCCC4)cn3)n2)cc(C)c1OC[C@@H](O)CNC(=O)CO	86%	79%	60%	2.1	6 h	–	0.02	–	–
110 nM	–	–	–	–	0.3 nM	–	CCc1cc(-c2noc(-c3cc(C)nc(OC4CCC4)c3)n2)cc(C)c1OC[C@@H](O)CNC(=O)CO	62%	66%	72%	–	96 h	–	–	21%	62%
920 nM	500 nM	690 nM	61 nM	360 min	1.4 nM	–	CCc1cc(-c2noc(-c3ccc(C4CCCC4)c(OC)n3)n2)cc(C)c1OC[C@@H](O)CNC(=O)CO	78%	70%	23%	6.5	6 h	–	0.17	–	–
690 nM	–	–	–	–	7.3 nM	–	CCc1cc(-c2noc(-c3cc(OC)nc(C4CCCCC4)c3)n2)cc(C)c1OC[C@@H](O)CNC(=O)CO	58%	58%	72%	–	24 h	–	–	–	33%

The remaining lines, values behind:

SMILES	EC50 [2]	concentration at 6 h [4]	concentration at 3 h [6]	concentration at 24 h [7]	half-life [8]	EC50 [10]	concentration at 72 h [13]	Activity (Rattus norvegicus [1])	Activity (Rattus norvegicus [3])	Activity (Rattus norvegicus [5])	Ratio [9]	Time (Rattus norvegicus [11])	Activity (Rattus norvegicus [12])	Ratio [14]	Activity (Rattus norvegicus [15])	Activity (Rattus norvegicus [16])
CCc1cc(-c2noc(-c3cc(OC)nc(C(CC)CC)c3)n2)cc(C)c1OC[C@@H](O)CNC(=O)CO	96 nM	470 nM	750 nM	46 nM	540 min	0.4 nM	< 3 nM	59%	59%	36%	0.9	6 h	Active	0.05	–	–
CCc1cc(-c2nc(-c3cc(C)c(CCC(=O)NCCO)c(CC)c3)no2)cnc1N(C)C(C)C	–	–	–	–	–	–	–	–	–	–	>200	–	–	–	–	–
CCc1cc(-c2noc(-c3cc(C)nc(C(CC)CC)c3)n2)cc(C)c1OC[C@@H](O)CNC(=O)CO	–	–	–	–	–	–	–	–	–	–	1.7	–	–	–	–	–
CCc1cc(-c2noc(-c3cc(C)nc(OC(C)C)c3)n2)cc(C)c1OC[C@@H](O)CNC(=O)CO	95 nM	–	–	–	–	0.2 nM	–	67%	66%	74%	–	96 h	–	–	28%	70%
CCc1cc(-c2noc(-c3cc(C)nc(N(CC)CC)c3)n2)cc(C)c1OC[C@@H](O)CNC(=O)CO	–	–	–	–	–	–	–	–	–	70%	–	72 h	62%	–	–	–
CCc1cc(-c2noc(-c3cc(OC)nc(-c4ccccc4)c3)n2)cc(C)c1OC[C@@H](O)CNC(=O)CO	1600 nM	–	–	–	–	28 nM	–	–	–	–	–	–	–	–	–	–
CCc1cc(-c2nnc(-c3cc(C)nc(CC(C)C)c3)o2)cc(C)c1OC[C@@H](O)CNC(=O)CO	–	–	–	–	–	–	–	–	–	–	1.1	–	–	–	–	–
CCc1cc(-c2noc(-c3cnc(C)c(OC4CCCC4)c3)n2)cc(C)c1OC[C@@H](O)CNC(=O)CO	38 nM	–	–	–	–	21 nM	–	–	–	–	–	–	–	–	–	–
CCc1cc(-c2nc(-c3cc(C)c(OC[C@@H](O)CO)c(CC)c3)no2)cnc1CC(C)C	–	–	–	–	–	–	–	–	–	–	1.6	–	–	–	–	–
CCc1cc(-c2noc(-c3cc(OC)cc(C(CC)CC)n3)n2)cc(C)c1OC[C@@H](O)CNC(=O)CO	520 nM	–	–	–	–	1.2 nM	–	–	–	–	–	–	–	–	–	–
CCc1cc(-c2noc(-c3cc(OC)cc(CC(C)C)n3)n2)cc(C)c1OC[C@@H](O)CNC(=O)CO	1400 nM	–	–	–	–	1.5 nM	–	66%	58%	23%	–	6 h	–	–	–	–
CCc1cc(-c2nnc(-c3cc(C)nc(N(CC)CC)c3)o2)cc(C)c1OC[C@@H](O)CNC(=O)CO	–	–	–	–	–	–	–	–	–	–	>200	–	–	–	–	–
CCc1cc(-c2noc(-c3cc(C(CC)CC)cc(OC)n3)n2)cc(C)c1OC[C@@H](O)CNC(=O)CO	180 nM	240 nM	410 nM	12 nM	240 min	1.1 nM	–	50%	57%	-10%	–	<3 h	–	–	–	–
CCc1cc(-c2noc(-c3cnc(OC4CCCC4)c(C)c3)n2)cc(C)c1OC[C@@H](O)CNC(=O)CO	140 nM	960 nM	1140 nM	510 nM	960 min	0.7 nM	–	85%	76%	85%	1.4	24 h	–	0.02	–	–
